Assay results taken from ChEMBL document CHEMBL1131046, “Substituted salicylanilides as inhibitors of two-component regulatory systems in bacteria” (J Med Chem, 1998).
Values after ≈ are worked out from the molar mass of the structure shown. Active and inactive are the calls of the source. No cut-off for these calls is given here.

Assays:
[1] = target: T1, KinA/Spo0F (sporulation kinase A/sporulation initiation phosphotransferase F) (Bacillus subtilis (strain 168), UniProt P06628+P16497); test: Inhibition of autophosphorylation of the two-component signal transduction system kinase was measured using the KinA/Spo0F regulatory system of Bacillus subtilis.; type: functional
T1 sequence (P06628 whole entry): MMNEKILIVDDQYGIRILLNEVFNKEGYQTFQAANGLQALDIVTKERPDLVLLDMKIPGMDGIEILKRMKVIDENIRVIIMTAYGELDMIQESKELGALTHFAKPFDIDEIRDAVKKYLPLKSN
T1 sequence (P16497 whole entry): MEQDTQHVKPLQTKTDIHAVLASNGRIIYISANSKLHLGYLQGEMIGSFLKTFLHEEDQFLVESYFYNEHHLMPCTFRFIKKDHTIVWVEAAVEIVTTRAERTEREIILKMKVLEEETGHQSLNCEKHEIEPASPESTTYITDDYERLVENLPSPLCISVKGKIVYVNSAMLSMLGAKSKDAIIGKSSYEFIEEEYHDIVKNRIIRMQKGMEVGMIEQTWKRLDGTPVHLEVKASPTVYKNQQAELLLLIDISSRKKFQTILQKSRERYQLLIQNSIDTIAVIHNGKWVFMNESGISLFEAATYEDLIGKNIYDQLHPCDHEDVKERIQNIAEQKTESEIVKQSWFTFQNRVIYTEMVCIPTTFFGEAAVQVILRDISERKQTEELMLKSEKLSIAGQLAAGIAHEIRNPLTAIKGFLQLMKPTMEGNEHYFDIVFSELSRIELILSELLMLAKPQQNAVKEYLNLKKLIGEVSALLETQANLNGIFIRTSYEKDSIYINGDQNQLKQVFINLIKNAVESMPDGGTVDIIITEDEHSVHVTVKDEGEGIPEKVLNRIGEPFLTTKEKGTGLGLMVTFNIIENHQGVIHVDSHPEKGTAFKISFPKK

[2] = tested on: Enterococcus faecium; test: Minimum inhibitory activity against Enterococcus faecium OC3312.; type: functional
Method in brief: (§1)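 MIC by NCCLS broth microdilution. Strains are ATCC and clinical isolates, including methicillin-resistant S. aureus.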

[3] = tested on: Enterococcus faecalis; test: Minimum inhibitory activity against Enterococcus faecalis OC3041.; type: functional; method in brief: as §1
[4] = tested on: Enterococcus faecalis; test: Percentage of specific activity relative to untreated control at a concentration allowing 80% growth.; type: functional
Method in brief: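 OD600 is followed every 30 min. Luciferase RLU/OD600 is measured 2 h after induction. The value is specific activity as a percentage of untreated control, taken at the compound concentration allowing 80% growth.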

[5] = tested on: Enterococcus faecalis; test: Activity of the VanS/VanR TCS in Enterococcus faecalis OC3364; + indicate decrease of the luciferase specific activity relative to an untreated control; type: functional, organism-based
Method in brief: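 Reporter assay in Enterococcus faecalis OC3364 (from JH2) carrying vanR vanS and a Φ(vanH-luc) fusion on separate plasmids. […] OD600 is read every 30 min. At 2 h cells are lysed and luciferase RLU is read with ATP, coenzyme A and luciferin. Specific activity = RLU/OD600, compared with an untreated control.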

[6] = tested on: Staphylococcus aureus; test: Minimum inhibitory activity against Staphylococcus aureus ATCC 29213.; type: functional; method in brief: as §1
[7] = tested on: Staphylococcus aureus; test: Minimum inhibitory activity against Staphylococcus aureus MRSA OC2089.; type: functional; method in brief: as §1
[8] = tested on: Enterococcus faecalis; test: Activity of the VanS/VanR TCS in Enterococcus faecalis OC3364; +{i} indicate induced overexpression of luciferase specific activity; type: functional, organism-based
Method in brief: (§2)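 E. faecalis OC3364 (JH2-derived) carries vanR vanS and a vanH-luc fusion on separate plasmids. […] OD600 was read every 30 min. At 2 h, cells were lysed by 10 min shaking in an equal volume of Genepol X-80 mix. Luciferase RLU was read with ATP, coenzyme A and luciferin. Specific activity (RLU/OD600) was compared with an untreated control.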

[9] = tested on: Staphylococcus aureus; test: Minimum inhibitory activity against methicillin resistant Staphylococcus aureus (MRSA) OC2089.; type: functional
Method in brief: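 Broth microdilution MIC following NCCLS methods for aerobically growing bacteria.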

[10] = tested on: Enterococcus faecalis; test: Activity of the VanS/VanR TCS in Enterococcus faecalis OC3364; -{i} indicate over-expression of luciferase in both strains; type: functional, organism-based; method in brief: as §2
[11] = tested on: Enterococcus faecalis; test: Activity of the VanS/VanR TCS in Enterococcus faecalis OC3364; +{i} indicate induced over-expression of luciferase specific activity; type: functional, organism-based; method in brief: as §2

| Structure (SMILES) | IC50 [1] | MIC [2] | MIC [3] | MIC [6] | MIC [9] | also measured |
| --- | --- | --- | --- | --- | --- | --- |
| O=C(Nc1ccc(Cl)c(Cl)c1)c1cc(C(F)(F)F)ccc1O | > 500 µM | – | – | – | – | – |
| Cc1cc(C(C#N)c2ccc(Cl)cc2)c(Cl)cc1NC(=O)c1cccc(O)c1O (stereo not drawn) | 2.8 µM | 16 µg/mL (≈ 37.4 µM) | 16 µg/mL (≈ 37.4 µM) | 16 µg/mL (≈ 37.4 µM) | – | AG80 [4]: 66%; Activity [5]: Active; MIC [7]: 16 µg/mL (≈ 37.4 µM) |
| O=C(Nc1ccc(Cl)c(Cl)c1)c1cc(C(F)(F)F)cc(C(F)(F)F)c1O | 27 µM | 2 µg/mL (≈ 4.78 µM) | 2 µg/mL (≈ 4.78 µM) | 1 µg/mL (≈ 2.39 µM) | 1 µg/mL (≈ 2.39 µM) | Activity [8]: Active |
| Cc1cc(C(C#N)c2ccc(Cl)cc2)c(Cl)cc1NC(=O)c1cc(I)cc(I)c1O (stereo not drawn) [CLOSANTEL] | 3.8 µM | 1 µg/mL (≈ 1.51 µM) | 0.12 µg/mL (≈ 0.181 µM) | 2 µg/mL (≈ 3.02 µM) | 1 µg/mL (≈ 1.51 µM) | AG80 [4]: 100% |
| CN[C@H](CC(C)C)C(=O)N[C@H]1C(=O)N[C@@H](CC(N)=O)C(=O)N[C@H]2C(=O)N[C@H]3C(=O)N[C@H](C(=O)N[C@H](C(=O)O)c4cc(O)cc(O)c4-c4cc3ccc4O)[C@H](O)c3ccc(c(Cl)c3)Oc3cc2cc(c3O[C@@H]2O[C@H](CO)[C@@H](O)[C@H](O)[C@H]2O[C@H]2C[C@](C)(N)[C@H](O)[C@H](C)O2)Oc2ccc(cc2Cl)[C@H]1O [VANCOMYCIN] | – | > 128 µg/mL | – | – | – | – |
| Cc1cc(C(C#N)c2ccc(Cl)cc2)c(Cl)cc1NC(=O)c1cc(Cl)ccc1O (stereo not drawn) | > 500 µM | – | – | – | – | – |
| O=C(Nc1ccc([N+](=O)[O-])cc1)c1cc(Cl)cc(Cl)c1O | > 500 µM | > 64 µg/mL | > 32 µg/mL | 4 µg/mL (≈ 12.2 µM) | – | MIC [7]: 4 µg/mL (≈ 12.2 µM) |
| Cc1cc(C(C#N)c2ccc(Cl)cc2)c(Cl)cc1NC(=O)c1cc(C(F)(F)F)cc(C(F)(F)F)c1O (stereo not drawn) | 9 µM | – | – | – | – | – |
| CC(C)(C)c1cc(C(=O)Nc2ccc(Cl)c(Cl)c2)c(O)c(C(C)(C)C)c1 | > 500 µM | – | – | – | – | – |
| COc1cc(OC)c(O)c(C(=O)Nc2cc(Cl)c(C(C#N)c3ccc(Cl)cc3)cc2C)c1 (stereo not drawn) | 250 µM | – | – | – | – | – |
| O=C(Nc1ccccc1)c1cc(Cl)cc(Cl)c1O | > 500 µM | 32 µg/mL (≈ 113 µM) | 64 µg/mL (≈ 227 µM) | 1 µg/mL (≈ 3.54 µM) | 4 µg/mL (≈ 14.2 µM) | – |
| Cc1cc(C(CN)c2ccc(Cl)cc2)c(Cl)cc1NC(=O)c1cc(I)cc(I)c1O (stereo not drawn) | 86 µM | – | – | – | – | – |
| CC(C)(C)c1ccc(NC(=O)c2cc(Cl)cc(Cl)c2O)cc1 | 67 µM | 4 µg/mL (≈ 11.8 µM) | 8 µg/mL (≈ 23.7 µM) | 2 µg/mL (≈ 5.91 µM) | 2 µg/mL (≈ 5.91 µM) | Activity [10]: inactive |
| Cc1cc(C(C#N)c2ccc(Cl)cc2)c(Cl)cc1NC(=O)c1cc(C(C)(C)C)cc(C(C)(C)C)c1O (stereo not drawn) | > 500 µM | – | – | – | – | – |
| COc1ccc(NC(=O)c2cc(Cl)cc(Cl)c2O)cc1 | > 500 µM | – | – | – | – | – |
| Cc1onc(-c2ccccc2)c1C(=O)N[C@@H]1C(=O)N2[C@@H]1SC(C)(C)[C@@H]2C(=O)O [OXACILLIN] | – | > 64 µg/mL | 16 µg/mL (≈ 39.9 µM) | 0.25 µg/mL (≈ 0.623 µM) | – | MIC [7]: > 64 µg/mL |
| Cc1cc(C(C#N)c2ccc(Cl)cc2)c(Cl)cc1NC(=O)c1cc(C(F)(F)F)ccc1O (stereo not drawn) | 19 µM | 1 µg/mL (≈ 2.09 µM) | 1 µg/mL (≈ 2.09 µM) | 1 µg/mL (≈ 2.09 µM) | 1 µg/mL (≈ 2.09 µM) | AG80 [4]: 95% |
| Cc1cc(C(=O)c2ccc(Cl)cc2)c(Cl)cc1NC(=O)c1cc(I)cc(I)c1O | > 500 µM | – | – | – | – | – |
| COc1cc(OC)c(O)c(C(=O)Nc2ccc(Cl)c(Cl)c2)c1 | > 500 µM | – | – | – | – | – |
| O=C(Nc1ccc(Cl)c(C(F)(F)F)c1)c1cc(Cl)cc(Cl)c1O | 50 µM | 1 µg/mL (≈ 2.6 µM) | 0.5 µg/mL (≈ 1.3 µM) | 0.5 µg/mL (≈ 1.3 µM) | 0.25 µg/mL (≈ 0.65 µM) | Activity [10]: inactive |
| O=C(Nc1ccc(Cl)cc1)c1cc(Cl)cc(Cl)c1O | 185 µM | – | – | – | – | – |
| O=C(Nc1ccc(Cl)c(Cl)c1)c1cc(Cl)cc(Cl)c1O [3,3',4',5-TETRACHLOROSALICYLANILIDE] | – | 1 µg/mL (≈ 2.85 µM) | 0.5 µg/mL (≈ 1.42 µM) | 0.5 µg/mL (≈ 1.42 µM) | 0.25 µg/mL (≈ 0.712 µM) | Activity [8]: Active |
| O=C(Nc1ccc(Cl)c(Cl)c1)c1cc(Cl)ccc1O | > 500 µM | – | – | – | – | – |
| O=C(Nc1ccc(Cl)c(Cl)c1)c1cc(I)cc(I)c1O | 21 µM | 0.5 µg/mL (≈ 0.936 µM) | 0.5 µg/mL (≈ 0.936 µM) | 1 µg/mL (≈ 1.87 µM) | 0.25 µg/mL (≈ 0.468 µM) | Activity [8]: Active |
| Cc1cc(C(C#N)c2ccc(Cl)cc2)c(Cl)cc1NC(=O)c1cc(Cl)cc(Cl)c1O (stereo not drawn) | 4.8 µM | 2 µg/mL (≈ 4.17 µM) | 2 µg/mL (≈ 4.17 µM) | 1 µg/mL (≈ 2.08 µM) | – | Activity [11]: Active; MIC [7]: 1 µg/mL (≈ 2.08 µM) |
| O=C(Nc1ccc(Cl)c(Cl)c1)c1cccc(O)c1O | 9.5 µM | 32 µg/mL (≈ 107 µM) | 8 µg/mL (≈ 26.8 µM) | 8 µg/mL (≈ 26.8 µM) | – | AG80 [4]: 48%; Activity [5]: Active; MIC [7]: 8 µg/mL (≈ 26.8 µM) |
